Where two headings read alike, the source gives them in different places.
What was measured:
[1] = Dispersion stability of surfactant-stabilized GNRs at high ionic strength; assay type: physicochemical; details: 1 M NaCl
Summary of the method: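 Citrate-stabilized gold nanorods were centrifuged and redispersed twice in 0.1 M NaCl containing millimolar zwitterionic sulfobetaine surfactant. Ionic strength was then raised with brine to 0.5 or 1.0 M. Dispersion stability was followed as retention of optical density, measured by absorbance spectrophotometry, after one day and one week.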

[2] = tested on: HepaRG cells; experiment: Cell viability assay; assay type: cell-based, human
Summary of the method: (§1)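 HepaRG, MDCK (canine kidney) or LLC-PK1 (pig kidney) cells were grown at 37°C, 5% CO2 in RPMI 1640 with 10% FBS, 1% glutamine and 1% penicillin–streptomycin. Cells were exposed for 24 h at 37°C to serial dilutions of sulfobetaine surfactant in medium (final-volume concentrations). MTT (0.5%) was added for 4 h, formazan was dissolved in DMSO 16 h in the dark, and A590 was read against medium-only controls. Triplicate.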

[3] = tested on: MDCK cells; experiment: Cell viability assay; assay type: cell-based, canine; details: read-out: Cell viability IC50, MTT, mean of triplicate
Summary of the method: as §1

[4] = tested on: SKOV-3 cells; experiment: Cell viability assay; assay type: cell-based; details: Homo sapiens, SK-OV-3, 24 h, read-out: Cell viability IC50
Summary of the method: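 SKOV-3 cells in folate-free RPMI 1640 (10% FBS, 1% penicillin–streptomycin) were seeded at 5,000 cells/100 μL and preincubated 24 h at 37°C, 5% CO2. Serial dilutions in medium (final-volume concentrations) were added for 24 h at 37°C. MTT (0.5%) was then added for 4 h, followed by DMSO solubilization 16 h at 25°C in the dark. A590 was normalized to medium-only cells. Triplicate.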

[5] = tested on: LLC-PK1 cells; experiment: Cell viability assay; assay type: cell-based, pig; details: read-out: Cell viability IC50; LLC-PK1, MTT, mean of triplicate
Summary of the method: as §1

[6] = read-out: Cell viability IC50, MTT, mean of triplicate

SMILES	retention of optical density of stabilized GNRs ([1]; after one day)	retention of optical density of stabilized GNRs ([1]; after one week) [%]	IC50 [2, 6] [µM]	IC50 [3] [µM]	IC50 [4] [µM]	IC50 ([2]; Homo sapiens, read-out: Cell viability IC50) [µM]	IC50 [5] [µM]
CCCCCCCCCCCCCCCCCC[N+](C)(C)CCCS(=O)(=O)[O-] [C18-SB, 3-(N,N-dimethyloctadecylammonio)sulfopropyl betaine]	over 90%	80	52	56			
CCCCCCCCCCCCCCCC[N+](C)(C)C [CTAB, cetyltrimethylammonium bromide]					8	8	
CCCCCCCC/C=C\CCCCCCCC[N+](C)(C)CCCS(=O)(=O)[O-] [OSB, oleylsulfobetaine]	over 90%	80	32	42			62

Now from value to compound, other results behind:

retention of optical density of stabilized GNRs ([1]; after one day)	retention of optical density of stabilized GNRs ([1]; after one week) [%]	SMILES	IC50 [2, 6] [µM]	IC50 [3] [µM]	IC50 [4] [µM]	IC50 ([2]; Homo sapiens, read-out: Cell viability IC50) [µM]	IC50 [5] [µM]
over 90%	80	CCCCCCCCCCCCCC(=O)NCCC[N+](C)(C)CCCS(=O)(=O)[O-] [ASB-14]	105	120			
over 90%	80	CCCCCCCCCCCCCCCC(=O)NCCC[N+](C)(C)CCCS(=O)(=O)[O-] [ASB-16]	58	81			
